The target of data set [1] is Serine/threonine-protein kinase OSR1 (Homo sapiens) (UniProt O95747). Kind of data set: Binding affinity to wild-type human full length OSR1 (M1 to S527 residues) expressed in mammalian expression system assessed as remaining unbound target protein level at 1000 nM by Kinomescan method relative to control. The gist of the method: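 Single-point competition binding screen across a panel of 468 kinases and mutants, with the inhibitor at 1 μM. Binding is read out as percent of a DMSO control, and targets below 1 percent control were classed as strong binders.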

Data set [2] deals with Receptor-type tyrosine-protein kinase FLT3 (Homo sapiens), P36888 [UNDEFINED MUTATION]. The data set can be described thus: Binding affinity to human partial length FLT3 ITD mutant expressed in bacterial expression system assessed as remaining unbound target protein level at 1000 nM by Kinomescan method relative to control. The gist of the method:
(§1)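 KINOMEscan competition-binding profiling across the panel of 468 kinases and mutants, with inhibitor tested at 1 μM. Binding is expressed as percent of control, with DMSO as the reference control.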

The test system of data set [3] is MV4-11. The data set can be described thus: Induction of apoptosis in human MV4-11 cells assessed as decrease in c-MYC level after 2 hrs by immunoblotting analysis. It is filed as functional, cell-based. A general note: In western blotting, separated proteins are transferred to a membrane and probed.
Data set [4] concerns Proto-oncogene tyrosine-protein kinase receptor Ret (Homo sapiens), P07949 [V804L]. Kind of data set: Binding affinity to human partial length RET V804L mutant (E713 to D1014 residues) expressed in bacterial expression system assessed as remaining unbound target protein level at 1000 nM by Kinomescan method relative to control. The gist of the method:
as §1

The target in data set [5] is Tyrosine-protein kinase JAK1 (Homo sapiens) (UniProt P23458). Kind of data set: Binding affinity to wild-type human partial length JAK1 JH1 catalytic domain (V856 to K1154 residues) expressed in bacterial expression system assessed as remaining unbound target protein level at 1000 nM by Kinomescan method relative to control. In short, it runs like this:
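KINOMEscan binding panel of 468 kinases/mutants. Inhibitor was tested at a single concentration of 1 μM. Binding is reported as percent of control, defined relative to a DMSO control.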

For data set [6], the system named is Epidermal growth factor receptor (Homo sapiens), P00533 [UNDEFINED MUTATION]. Kind of data set: Binding affinity to human partial length EGFR L747-E749del/A750P mutant expressed in bacterial expression system assessed as remaining unbound target protein level at 1000 nM by Kinomescan method relative to control. The gist of the method: as §1
Data set [7] concerns the target Cyclin-dependent kinase 8 (Homo sapiens) (UniProt P49336). Kind of data set: Binding affinity to wild-type human partial length CDK8 (M1 to T360 residues) expressed in bacterial expression system assessed as remaining unbound target protein level at 1000 nM by Kinomescan method relative to control.
Data set [8] deals with Phosphatidylinositol 4,5-bisphosphate 3-kinase catalytic subunit alpha isoform (Homo sapiens), P42336 [Q546K]. Kind of data set: Binding affinity to human partial length PIK3CA Q546K mutant (R108 to N1068 residues) expressed in mammalian expression system assessed as remaining unbound target protein level at 1000 nM by Kinomescan method relative to control. In short, it runs like this: as §1

In data set [9] the target is SNF-related serine/threonine-protein kinase (Homo sapiens) (UniProt Q9NRH2). The data set can be described thus: Binding affinity to wild-type human partial length SNRK (M1 to E339 residues) expressed in mammalian expression system assessed as remaining unbound target protein level at 1000 nM by Kinomescan method relative to control.
In data set [10] the target is Serine/threonine-protein kinase Sgk2 (Homo sapiens) (UniProt Q9HBY8). The data set can be described thus: Binding affinity to wild-type human partial length SGK2 (L54 to C427 residues) expressed in mammalian expression system assessed as remaining unbound target protein level at 1000 nM by Kinomescan method relative to control.
The target in data set [11] is Serine/threonine-protein kinase PLK2 (Homo sapiens) (UniProt Q9NYY3). Kind of data set: Binding affinity to wild-type human partial length PLK2 (H58 to F354 residues) expressed in mammalian expression system assessed as remaining unbound target protein level at 1000 nM by Kinomescan method relative to control.
Data set [12] can be described thus: Tmax in Sprague-Dawley rat at 3 mg/kg, iv by LC-MS/MS analysis. It counts as ADME, organism-based. The note with it: in vivo.
Data set [13] addresses Dual specificity testis-specific protein kinase 1 (Homo sapiens) (UniProt Q15569). Kind of data set: Binding affinity to wild-type human full length TESK1 (R37 to S626 residues) expressed in bacterial expression system assessed as remaining unbound target protein level at 1000 nM by Kinomescan method relative to control. The gist of the method: (§2)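 Profiled in a KINOMEscan binding panel with the inhibitor at a single concentration of 1 μM. Binding to each kinase was read out as percent of control, relative to a DMSO control. Strong binders were defined as those with a percent control value below 1.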

Data set [14] deals with Serine/threonine-protein kinase B-raf (Homo sapiens), P15056 [V600E]. The data set can be described thus: Binding affinity to human partial length BRAF V600E mutant (S429 to E741 residues) expressed in mammalian expression system assessed as remaining unbound target protein level at 1000 nM by Kinomescan method relative to control. The gist of the method: as §1
The subject of data set [15] is MV4-11. Kind of data set: Antitumor activity against human MV4-11 cells xenografted in nu/nu mouse assessed as tumor growth inhibition at 10 to 30 mg/kg, po administered via gavage for 2 weeks measured every day during compound dosing. It is filed as functional, organism-based. In short, it runs like this:
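Female nu/nu mice, five weeks old, implanted subcutaneously in the right flank with 5 million MV4-11 cells in PBS/Matrigel 1:1. Daily oral gavage in 0.5% methylcellulose/0.4% Tween80 started at tumor volume 200–400 mm³, 10, 20 or 30 mg/kg/day or vehicle, 5 mice per group. Tumor volume (W²×L)/2 and body weight measured daily; mean ± SEM.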
A general note: In xenograft studies the graft and the host belong to different species.

The target of data set [16] is Serine/threonine-protein kinase Nek9 (Homo sapiens) (UniProt Q8TD19). Kind of data set: Binding affinity to wild-type human partial length NEK9 (P32 to R328 residues) expressed in bacterial expression system assessed as remaining unbound target protein level at 1000 nM by Kinomescan method relative to control.
A short description of data set [17]: Antiproliferative activity against Chinese hamster CHL cells after 72 hrs by Celltiter-Glo assay. The note with it: Cricetulus griseus.
Data set [18] addresses CDK9/Cyclin K (Homo sapiens, UniProt P50750). The data set can be described thus: Inhibition of CDK9/Cyclin K (unknown origin) using PDKtide as substrate incubated at 37 degreeC for 1 hr followed by incubation at room temperature for 5 mins by ADP-Glo reagent based luminescence assay. It is filed as protein-complex assay.
Data set [19] deals with Serine/threonine-protein kinase N2 (Homo sapiens) (UniProt Q16513). The data set can be described thus: Binding affinity to wild-type human partial length PKN2 (E634 to C984 residues) expressed in bacterial expression system assessed as remaining unbound target protein level at 1000 nM by Kinomescan method relative to control.
The target of data set [20] is TGF-beta receptor type-2 (Homo sapiens) (UniProt P37173). Kind of data set: Binding affinity to wild-type human partial length TGFBR2 (I218 to K567 residues) expressed in bacterial expression system assessed as remaining unbound target protein level at 1000 nM by Kinomescan method relative to control.
Data set [21] addresses Aurora kinase A (Homo sapiens) (UniProt O14965). The data set can be described thus: Binding affinity to wild-type human partial length AURKA (E122 to K401 residues) expressed in mammalian expression system assessed as remaining unbound target protein level at 1000 nM by Kinomescan method relative to control. The gist of the method:
as §2

Activity calls are given as the source filed them.

Sequence of Phosphatidylinositol 4,5-bisphosphate 3-kinase catalytic subunit alpha isoform (Homo sapiens), P42336 [Q546K] (P42336 whole entry Q546K, the tested form may be a part, canonical isoform): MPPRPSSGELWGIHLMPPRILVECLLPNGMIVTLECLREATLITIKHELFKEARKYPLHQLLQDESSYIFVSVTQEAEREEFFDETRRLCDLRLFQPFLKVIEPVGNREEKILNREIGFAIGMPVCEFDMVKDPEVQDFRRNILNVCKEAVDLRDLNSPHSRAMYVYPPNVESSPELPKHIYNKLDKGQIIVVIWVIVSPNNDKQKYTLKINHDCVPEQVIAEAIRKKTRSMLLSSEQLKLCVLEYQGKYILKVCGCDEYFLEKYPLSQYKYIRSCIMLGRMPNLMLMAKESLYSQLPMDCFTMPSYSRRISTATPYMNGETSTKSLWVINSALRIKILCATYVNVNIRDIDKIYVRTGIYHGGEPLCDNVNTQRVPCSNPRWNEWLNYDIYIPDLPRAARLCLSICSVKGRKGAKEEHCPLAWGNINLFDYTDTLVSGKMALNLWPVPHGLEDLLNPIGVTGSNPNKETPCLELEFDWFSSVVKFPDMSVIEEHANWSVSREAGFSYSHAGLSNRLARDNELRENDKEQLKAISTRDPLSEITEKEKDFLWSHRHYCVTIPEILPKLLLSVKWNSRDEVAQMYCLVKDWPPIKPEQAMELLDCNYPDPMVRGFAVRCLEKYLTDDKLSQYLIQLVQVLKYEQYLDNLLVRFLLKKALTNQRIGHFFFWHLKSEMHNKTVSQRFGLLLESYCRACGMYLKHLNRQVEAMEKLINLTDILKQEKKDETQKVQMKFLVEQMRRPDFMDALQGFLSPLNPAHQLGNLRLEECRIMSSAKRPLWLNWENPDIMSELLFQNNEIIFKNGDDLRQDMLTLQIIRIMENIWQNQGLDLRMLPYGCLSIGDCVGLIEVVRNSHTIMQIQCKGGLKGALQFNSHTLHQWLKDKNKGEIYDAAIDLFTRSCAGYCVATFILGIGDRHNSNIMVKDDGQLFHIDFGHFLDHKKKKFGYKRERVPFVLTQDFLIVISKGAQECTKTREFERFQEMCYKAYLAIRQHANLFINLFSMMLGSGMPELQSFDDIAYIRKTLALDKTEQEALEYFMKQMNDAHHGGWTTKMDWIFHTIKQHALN
Sequence of Serine/threonine-protein kinase Nek9 (Homo sapiens) (Q8TD19 whole entry, the tested form may be a part): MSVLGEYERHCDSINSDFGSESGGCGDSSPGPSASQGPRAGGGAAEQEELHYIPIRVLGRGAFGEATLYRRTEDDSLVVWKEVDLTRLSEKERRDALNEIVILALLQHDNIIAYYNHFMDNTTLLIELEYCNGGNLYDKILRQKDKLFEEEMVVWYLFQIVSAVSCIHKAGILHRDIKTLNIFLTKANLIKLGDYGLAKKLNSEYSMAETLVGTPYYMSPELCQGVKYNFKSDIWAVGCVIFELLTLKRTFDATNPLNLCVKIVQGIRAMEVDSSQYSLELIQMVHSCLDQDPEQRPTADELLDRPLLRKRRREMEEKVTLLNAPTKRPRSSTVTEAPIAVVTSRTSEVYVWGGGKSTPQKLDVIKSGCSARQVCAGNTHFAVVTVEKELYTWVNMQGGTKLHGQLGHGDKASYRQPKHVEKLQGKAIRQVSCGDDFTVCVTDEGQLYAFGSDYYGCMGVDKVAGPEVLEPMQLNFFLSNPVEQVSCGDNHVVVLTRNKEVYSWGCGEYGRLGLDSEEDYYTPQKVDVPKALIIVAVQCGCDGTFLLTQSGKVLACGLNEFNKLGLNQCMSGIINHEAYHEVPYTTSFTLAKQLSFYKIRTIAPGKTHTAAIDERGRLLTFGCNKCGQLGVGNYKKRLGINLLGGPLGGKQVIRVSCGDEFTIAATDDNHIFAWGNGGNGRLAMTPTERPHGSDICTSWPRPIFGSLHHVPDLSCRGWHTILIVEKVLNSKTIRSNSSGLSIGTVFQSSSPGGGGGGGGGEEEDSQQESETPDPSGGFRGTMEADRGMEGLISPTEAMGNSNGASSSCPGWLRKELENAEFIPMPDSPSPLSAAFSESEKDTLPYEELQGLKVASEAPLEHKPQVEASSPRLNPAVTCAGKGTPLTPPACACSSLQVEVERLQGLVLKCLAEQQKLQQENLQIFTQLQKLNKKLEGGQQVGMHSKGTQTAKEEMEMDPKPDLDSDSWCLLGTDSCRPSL
Sequence of Serine/threonine-protein kinase B-raf (Homo sapiens), P15056 [V600E] (P15056 whole entry V600E, the tested form may be a part): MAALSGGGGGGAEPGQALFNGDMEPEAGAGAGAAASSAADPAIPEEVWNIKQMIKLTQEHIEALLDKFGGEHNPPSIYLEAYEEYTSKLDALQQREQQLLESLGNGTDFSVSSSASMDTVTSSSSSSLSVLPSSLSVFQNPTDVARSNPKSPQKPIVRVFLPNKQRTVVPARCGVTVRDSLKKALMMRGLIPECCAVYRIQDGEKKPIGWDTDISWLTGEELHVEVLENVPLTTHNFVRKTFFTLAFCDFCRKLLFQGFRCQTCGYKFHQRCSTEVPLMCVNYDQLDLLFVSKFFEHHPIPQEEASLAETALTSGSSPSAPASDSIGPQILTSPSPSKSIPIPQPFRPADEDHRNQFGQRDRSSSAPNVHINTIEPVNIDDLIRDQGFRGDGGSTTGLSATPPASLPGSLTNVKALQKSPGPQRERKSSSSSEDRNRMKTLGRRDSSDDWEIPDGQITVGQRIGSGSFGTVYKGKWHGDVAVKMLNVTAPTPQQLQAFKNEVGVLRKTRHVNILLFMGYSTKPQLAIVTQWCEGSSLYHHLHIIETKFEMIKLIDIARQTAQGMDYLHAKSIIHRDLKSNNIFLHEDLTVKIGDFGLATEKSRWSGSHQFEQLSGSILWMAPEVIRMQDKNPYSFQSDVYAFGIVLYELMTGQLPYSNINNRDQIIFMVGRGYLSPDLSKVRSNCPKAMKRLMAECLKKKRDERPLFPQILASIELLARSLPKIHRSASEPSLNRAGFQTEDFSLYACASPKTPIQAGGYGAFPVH
Sequence of Aurora kinase A (Homo sapiens) (O14965 whole entry, the tested form may be a part): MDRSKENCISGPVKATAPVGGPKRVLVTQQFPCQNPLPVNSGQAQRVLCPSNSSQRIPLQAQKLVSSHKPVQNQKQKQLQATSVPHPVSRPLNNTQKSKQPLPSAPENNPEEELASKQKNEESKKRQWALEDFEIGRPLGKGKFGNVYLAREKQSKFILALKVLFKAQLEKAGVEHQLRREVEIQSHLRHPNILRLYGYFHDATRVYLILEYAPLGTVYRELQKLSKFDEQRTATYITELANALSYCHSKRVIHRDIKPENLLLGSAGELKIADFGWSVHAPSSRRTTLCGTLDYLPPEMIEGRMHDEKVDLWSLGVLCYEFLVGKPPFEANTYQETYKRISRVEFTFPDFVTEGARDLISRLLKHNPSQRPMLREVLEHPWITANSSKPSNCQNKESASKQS
Sequence of Serine/threonine-protein kinase N2 (Homo sapiens) (Q16513 whole entry, looked up, the tested form may be a part): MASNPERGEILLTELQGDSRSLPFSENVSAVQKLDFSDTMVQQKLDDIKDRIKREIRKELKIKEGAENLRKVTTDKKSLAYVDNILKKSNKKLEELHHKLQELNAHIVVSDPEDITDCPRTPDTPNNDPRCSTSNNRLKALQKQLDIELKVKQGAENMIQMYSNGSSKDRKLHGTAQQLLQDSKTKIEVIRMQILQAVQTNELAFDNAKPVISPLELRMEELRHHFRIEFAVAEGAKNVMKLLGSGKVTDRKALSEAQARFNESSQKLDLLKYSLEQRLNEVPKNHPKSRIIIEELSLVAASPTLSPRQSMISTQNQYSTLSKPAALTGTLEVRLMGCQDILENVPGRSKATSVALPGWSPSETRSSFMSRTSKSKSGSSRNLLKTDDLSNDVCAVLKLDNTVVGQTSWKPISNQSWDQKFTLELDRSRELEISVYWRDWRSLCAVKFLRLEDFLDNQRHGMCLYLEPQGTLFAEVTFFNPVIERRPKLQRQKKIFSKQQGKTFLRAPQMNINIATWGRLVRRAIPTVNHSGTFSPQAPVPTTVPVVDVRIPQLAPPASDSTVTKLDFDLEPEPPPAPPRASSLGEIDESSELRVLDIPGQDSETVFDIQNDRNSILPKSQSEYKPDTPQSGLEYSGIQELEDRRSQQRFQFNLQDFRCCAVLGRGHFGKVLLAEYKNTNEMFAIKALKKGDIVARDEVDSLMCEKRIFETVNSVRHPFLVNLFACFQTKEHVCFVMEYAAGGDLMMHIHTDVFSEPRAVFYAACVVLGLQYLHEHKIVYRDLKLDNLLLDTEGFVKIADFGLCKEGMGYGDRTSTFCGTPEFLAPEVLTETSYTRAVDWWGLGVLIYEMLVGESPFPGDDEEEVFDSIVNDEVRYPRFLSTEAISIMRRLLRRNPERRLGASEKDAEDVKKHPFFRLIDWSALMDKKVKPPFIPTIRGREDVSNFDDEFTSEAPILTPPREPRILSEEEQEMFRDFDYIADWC
Sequence of Serine/threonine-protein kinase OSR1 (Homo sapiens) (O95747 2-527 limits assumed): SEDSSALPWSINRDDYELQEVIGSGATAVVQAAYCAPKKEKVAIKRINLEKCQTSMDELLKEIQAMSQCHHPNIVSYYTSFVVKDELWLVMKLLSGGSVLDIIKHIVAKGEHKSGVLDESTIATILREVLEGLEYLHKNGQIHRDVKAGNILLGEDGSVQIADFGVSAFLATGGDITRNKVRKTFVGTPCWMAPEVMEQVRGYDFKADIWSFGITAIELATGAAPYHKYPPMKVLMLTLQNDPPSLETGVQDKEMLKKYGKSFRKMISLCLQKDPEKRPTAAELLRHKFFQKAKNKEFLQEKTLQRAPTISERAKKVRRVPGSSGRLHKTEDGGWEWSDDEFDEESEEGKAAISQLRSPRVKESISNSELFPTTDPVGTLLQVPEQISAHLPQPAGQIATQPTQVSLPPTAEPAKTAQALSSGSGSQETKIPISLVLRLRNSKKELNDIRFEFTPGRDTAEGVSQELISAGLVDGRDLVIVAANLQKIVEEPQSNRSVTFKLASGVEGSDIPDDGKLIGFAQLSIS

As a reminder, the Tmax is the time at which the peak concentration occurs. In general, GI50 refers to the concentration at which growth is held to half of that of the control. Low readings indicate more potent growth inhibition, high ones less potent growth inhibition. The IC50 is the concentration needed to halve the response being measured. Turning to `COCCN[C@H]1CC[C@H](Nc2cc(-c3csc(NCC4(C#N)CCOCC4)n3)c(Cl)cn2)CC1`, the Activity in data set [1] is 100%; in data set [2] it was 89%; in data set [3] it was “Dose-dependent effect”; in data set [4], 92%; in data set [5], 99%; in data set [6] it was 92%. In addition, the Activity in data set [7] was 100%; in [8] it was 88%; in data set [9], 100%; in [10], 89%; in data set [11], 100%; in [13], 92%. The Activity turned out to be 91% in data set [14]; 89% in data set [16]; 100% in data set [19]; 100% in data set [20]; 100% in [21]. Besides, in [12], the Tmax turned out to be 1.2 min. Besides, in [15], the TGI entry is “Active”. In [17], this compound displayed a GI50 of 1200 nM. Moreover, the IC50 in [18] was 6 nM.

(Values after ChEMBL document CHEMBL4261600 (Eur J Med Chem, 2018).)
